Laboratory results taken from ChEMBL document CHEMBL2412977, “Synthetic studies of centromere-associated protein-E (CENP-E) inhibitors: 1.Exploration of fused bicyclic core scaffolds using electrostatic potential map” (Bioorg Med Chem, 2013).
pEC50, pIC50: −log10 of the molar value.

Experiments:
[1] = biological target: T1, Centromere-associated protein E (Homo sapiens, UniProt Q02224); experiment: Inhibition of ATPase activity of CENP-E motor domain (unknown origin) by high throughput screening assay
[2] = biological target: T1, Centromere-associated protein E; experiment: Inhibition of human ATPase activity of CENP-E motor domain assessed as ADP production after 60 mins by ADP-Glo luminescence assay
[3] = Permeability of the compound at pH 7.4 by PAMPA; assay type: ADME; details: read-out: permeability
How it was run: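 Passive permeability measured in a parallel artificial membrane permeability assay (PAMPA) system at pH 7.4, reported in nm/sec.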

HeLa = experiment: Induction of mitotic arrest in human HeLa cells assessed as accumulation of phosphorylated histone H3 after 16 hrs by FACS analysis; assay type: functional, cell-based
How it was run: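 HeLa cells scored for phosphorylated histone H3 positive cell count (%) by FACS. EC50 is the concentration giving a response halfway between baseline and maximum p-HH3 positive count.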

T1 sequence (Q02224 whole entry, the tested form may be a part): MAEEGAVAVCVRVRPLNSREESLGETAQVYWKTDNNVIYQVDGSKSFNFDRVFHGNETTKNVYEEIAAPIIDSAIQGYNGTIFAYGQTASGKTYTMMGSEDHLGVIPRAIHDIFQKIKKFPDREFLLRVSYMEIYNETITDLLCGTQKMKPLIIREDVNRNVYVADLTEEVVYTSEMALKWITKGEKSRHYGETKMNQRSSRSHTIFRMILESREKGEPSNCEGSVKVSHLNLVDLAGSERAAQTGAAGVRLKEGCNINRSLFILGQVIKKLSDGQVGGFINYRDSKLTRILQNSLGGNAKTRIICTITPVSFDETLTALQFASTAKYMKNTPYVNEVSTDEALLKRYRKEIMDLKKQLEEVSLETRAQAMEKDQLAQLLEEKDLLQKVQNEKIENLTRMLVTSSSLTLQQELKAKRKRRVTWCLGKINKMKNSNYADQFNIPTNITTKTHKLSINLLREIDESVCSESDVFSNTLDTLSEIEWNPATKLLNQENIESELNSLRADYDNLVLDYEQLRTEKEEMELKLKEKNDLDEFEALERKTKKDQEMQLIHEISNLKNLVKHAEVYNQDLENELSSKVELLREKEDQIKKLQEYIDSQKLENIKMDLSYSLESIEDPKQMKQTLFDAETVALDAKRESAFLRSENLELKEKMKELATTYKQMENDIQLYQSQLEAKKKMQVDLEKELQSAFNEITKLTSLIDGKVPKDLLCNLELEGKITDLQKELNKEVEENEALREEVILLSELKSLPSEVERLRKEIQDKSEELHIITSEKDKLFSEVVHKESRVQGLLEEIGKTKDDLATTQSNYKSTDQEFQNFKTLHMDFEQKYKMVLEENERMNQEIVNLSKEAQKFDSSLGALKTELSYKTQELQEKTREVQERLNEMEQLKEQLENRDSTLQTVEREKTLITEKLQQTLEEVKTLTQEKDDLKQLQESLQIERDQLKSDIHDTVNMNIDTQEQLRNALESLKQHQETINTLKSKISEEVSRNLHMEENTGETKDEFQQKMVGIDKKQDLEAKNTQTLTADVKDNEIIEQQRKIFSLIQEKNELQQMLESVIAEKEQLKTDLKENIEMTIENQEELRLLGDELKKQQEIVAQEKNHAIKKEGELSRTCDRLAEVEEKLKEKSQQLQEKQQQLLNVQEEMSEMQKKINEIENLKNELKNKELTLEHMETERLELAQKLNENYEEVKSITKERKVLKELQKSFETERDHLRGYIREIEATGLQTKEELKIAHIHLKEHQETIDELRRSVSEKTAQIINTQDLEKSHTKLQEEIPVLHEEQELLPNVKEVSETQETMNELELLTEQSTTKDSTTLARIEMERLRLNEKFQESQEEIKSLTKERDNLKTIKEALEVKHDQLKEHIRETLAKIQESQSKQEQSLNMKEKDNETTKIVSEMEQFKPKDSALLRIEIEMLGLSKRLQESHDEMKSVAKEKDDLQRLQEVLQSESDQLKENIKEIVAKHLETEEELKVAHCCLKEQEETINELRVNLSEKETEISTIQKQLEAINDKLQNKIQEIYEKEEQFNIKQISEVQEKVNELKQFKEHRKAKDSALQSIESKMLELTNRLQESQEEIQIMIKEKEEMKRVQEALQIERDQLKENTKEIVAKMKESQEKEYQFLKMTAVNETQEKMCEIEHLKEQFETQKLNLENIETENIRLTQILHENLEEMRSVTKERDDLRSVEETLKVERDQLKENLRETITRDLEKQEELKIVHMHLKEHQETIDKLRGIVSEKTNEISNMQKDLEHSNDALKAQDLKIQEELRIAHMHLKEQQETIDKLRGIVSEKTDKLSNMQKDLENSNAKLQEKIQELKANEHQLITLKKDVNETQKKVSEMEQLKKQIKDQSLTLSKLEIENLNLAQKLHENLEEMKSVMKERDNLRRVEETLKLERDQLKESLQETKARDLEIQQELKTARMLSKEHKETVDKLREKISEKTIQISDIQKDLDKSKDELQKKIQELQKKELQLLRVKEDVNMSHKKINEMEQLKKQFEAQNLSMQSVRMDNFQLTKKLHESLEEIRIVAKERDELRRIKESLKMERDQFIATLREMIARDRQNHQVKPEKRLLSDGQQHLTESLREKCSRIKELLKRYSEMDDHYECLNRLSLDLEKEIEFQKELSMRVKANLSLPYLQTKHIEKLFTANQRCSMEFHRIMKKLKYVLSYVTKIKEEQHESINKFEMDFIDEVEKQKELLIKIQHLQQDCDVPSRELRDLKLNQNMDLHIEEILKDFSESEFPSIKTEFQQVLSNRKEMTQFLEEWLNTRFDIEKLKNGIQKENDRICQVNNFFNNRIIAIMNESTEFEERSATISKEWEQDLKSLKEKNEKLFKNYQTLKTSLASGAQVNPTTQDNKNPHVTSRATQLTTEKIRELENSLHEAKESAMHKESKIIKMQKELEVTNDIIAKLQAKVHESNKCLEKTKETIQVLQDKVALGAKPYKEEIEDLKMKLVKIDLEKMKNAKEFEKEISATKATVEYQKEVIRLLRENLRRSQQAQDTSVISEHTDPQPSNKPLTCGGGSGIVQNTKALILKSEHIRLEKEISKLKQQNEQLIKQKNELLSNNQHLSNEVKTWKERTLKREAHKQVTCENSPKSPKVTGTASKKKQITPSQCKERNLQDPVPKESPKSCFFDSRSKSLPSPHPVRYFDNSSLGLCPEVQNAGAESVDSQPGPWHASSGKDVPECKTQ

SMILES | pIC50 [2] | other results
CN(Cc1cc(C(F)(F)F)cc(C(F)(F)F)c1)C(=O)c1c(-c2ccc(F)cc2)c2cscc2c(=O)n1C | – | pIC50 [1]: 5.68
CN(Cc1ccc(Cl)c(Cl)c1)C(=O)c1c(-c2ccc(F)cc2)c2cscc2c(=O)n1C | 5.82 | pIC50 [1]: 5.82
CN(Cc1ccc(Cl)c(Cl)c1)C(=O)c1c(-c2ccc(F)cc2)c2cscc2c(=O)n1CCO | 5.74 | –
CN(C)CCn1c(C(=O)N(C)Cc2ccc(Cl)c(Cl)c2)c(-c2ccc(F)cc2)c2cscc2c1=O | 7.14 | –
CN(C)CCCn1c(C(=O)N(C)Cc2ccc(Cl)c(Cl)c2)c(-c2ccc(F)cc2)c2cscc2c1=O | 6.52 | –
CN(C)CCN(Cc1ccc(Cl)c(Cl)c1)C(=O)c1c(-c2ccc(F)cc2)c2cscc2c(=O)n1C | 7.00 | –
CN(C)CCN(Cc1ccc(Cl)c(Cl)c1)C(=O)c1c(-c2ccc(F)cc2)c2ccccc2n1C | 5.07 | –
Cc1c(C(=O)N(CCN(C)C)Cc2ccc(Cl)c(Cl)c2)n(-c2ccc(F)cc2)c2ccccc12 | 5.68 | –
CN(C)CCN(Cc1ccc(Cl)c(Cl)c1)C(=O)c1cc2sccc2n1-c1ccc(F)cc1 | 5.70 | –
Cc1csc2cc(C(=O)N(CCN(C)C)Cc3ccc(Cl)c(Cl)c3)n(-c3ccc(F)cc3)c12 | 6.43 | –
CN(C)CCN(Cc1ccc(Cl)c(Cl)c1)C(=O)c1cc2scc(Br)c2n1-c1ccc(F)cc1 | 7.49 | Papp [3]: 4.1 ×10⁻⁶ cm/s; pEC50 (HeLa): 5.52
CN(C)CCN(Cc1ccc(Cl)c(Cl)c1)C(=O)c1cc2scc(Cl)c2n1-c1ccc(F)cc1 | 7.46 | –
CN(C)CCN(Cc1ccc(Cl)c(Cl)c1)C(=O)c1cc2scc(C(F)(F)F)c2n1-c1ccc(F)cc1 | 6.85 | –
CN(C)CCN(Cc1ccc(Cl)c(Cl)c1)C(=O)c1cc2scc(C#N)c2n1-c1ccc(F)cc1 | 6.27 | –
CN(C)CCN(Cc1ccc(Cl)c(Cl)c1)C(=O)c1nc2cccc(Br)n2c1-c1ccc(F)cc1 | 7.30 | Papp [3]: 35.3 ×10⁻⁶ cm/s; pEC50 (HeLa): 5.81
